Assay results from ChEMBL document CHEMBL4145462, “Nitrogen-containing ecdysteroid derivatives vs. multi-drug resistance in cancer: Preparation and antitumor activity of oximes, oxime ethers and a lactam” (Eur J Med Chem, 2018).

Assays:
[1] = Cytotoxicity against mouse L5178 cells after 48 hrs by MTT assay; type: functional, cell-based; details: L5178, 48 h
Outline: (§1)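 Parental mouse lymphoma L5178 and the MDR line made by pHa MDR1/A retrovirus transfection, selected with 60 µg/L colchicine. Grown in McCoy's 5A with horse serum at 37°C, 5% CO2. 5 x 10^4 cells/well, serial compound dilutions, 48 h. MTT added to 0.5 mg/mL final for 4 h, then 10% SDS in 0.01 M HCl overnight, OD read at 540 and 630 nm. IC50 taken as median cytotoxic activity (Dm) from control lanes of checkerboard plates, n=2.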

[2] = Cytotoxicity against mouse L5178 cells expressing human ABCB1 after 48 hrs by MTT assay; type: functional, cell-based; details: L5178, 48 h; outline: as §1
ABCB1 (P-glycoprotein) [3] = molecular target: T1, ABCB1 (P-glycoprotein) (Homo sapiens, UniProt P08183); assay: Inhibition of human ABCB1 expressed in mouse L5178 cells assessed as increase in rhodamine-123 accumulation at 2 uM after 10 mins by flow cytometric analysis relative to control; type: cell-based; details: mouse L5178 cells expressing human ABCB1, probe rhodamine-123
Outline: (§2)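 Cells at 2 × 10^6/mL were preincubated 10 min with compound. Rhodamine 123 then added to 5.2 µM final, 20 min at 37 °C. Cells washed twice in PBS, resuspended and read by flow cytometry. Percent inhibition was scaled between MDR-cell accumulation (0%) and parental L5178 accumulation (100%). Controls: 100 nM tariquidar (positive) and 2% DMSO (negative).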

ABCB1 (P-glycoprotein) [4] = molecular target: T1, ABCB1 (P-glycoprotein); assay: Inhibition of human ABCB1 expressed in mouse L5178 cells assessed as increase in rhodamine-123 accumulation at 20 uM after 10 mins by flow cytometric analysis relative to control; type: cell-based; details: mouse L5178 cells expressing human ABCB1, probe rhodamine-123; outline: as §2
[5] = Synergistic cytotoxicity against mouse L5178 cells assessed as combination index at ED50 using 150:1 test compound to doxorubicin ratio after 48 hrs by MTT-based checkerboard microplate method; type: functional
Outline: (§3)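 Checkerboard microplate combinations of compound with doxorubicin at constant molar ratios. 5 × 10^4 cells/well in McCoy's 5A, 48 h at 37°C, 5% CO2. MTT added to 0.5 mg/mL final for 4 h, SDS/HCl overnight, OD read at 540 and 630 nm. Combination indices derived per ratio for 50%, 75% and 90% growth inhibition by median-effect analysis.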

[6] = Synergistic cytotoxicity against mouse L5178 cells expressing human ABCB1 assessed as combination index at ED50 using 15:1 test compound to doxorubicin ratio after 48 hrs by MTT-based checkerboard microplate method; type: functional; outline: as §3
[7] = Synergistic cytotoxicity against mouse L5178 cells assessed as combination index at ED75 using 150:1 test compound to doxorubicin ratio after 48 hrs by MTT-based checkerboard microplate method; type: functional; outline: as §3
[8] = Synergistic cytotoxicity against mouse L5178 cells assessed as combination index at ED90 using 150:1 test compound to doxorubicin ratio after 48 hrs by MTT-based checkerboard microplate method; type: functional; outline: as §3
[9] = Synergistic cytotoxicity against mouse L5178 cells expressing human ABCB1 assessed as combination index at ED75 using 15:1 test compound to doxorubicin ratio after 48 hrs by MTT-based checkerboard microplate method; type: functional; outline: as §3
[10] = Synergistic cytotoxicity against mouse L5178 cells expressing human ABCB1 assessed as combination index at ED90 using 15:1 test compound to doxorubicin ratio after 48 hrs by MTT-based checkerboard microplate method; type: functional; outline: as §3
[11] = Synergistic cytotoxicity against mouse L5178 cells expressing human ABCB1 assessed as combination index at ED50 using 30:1 test compound to doxorubicin ratio after 48 hrs by MTT-based checkerboard microplate method; type: functional; outline: as §3
[12] = Synergistic cytotoxicity against mouse L5178 cells expressing human ABCB1 assessed as combination index at ED75 using 30:1 test compound to doxorubicin ratio after 48 hrs by MTT-based checkerboard microplate method; type: functional; outline: as §3
[13] = Synergistic cytotoxicity against mouse L5178 cells expressing human ABCB1 assessed as combination index at ED90 using 30:1 test compound to doxorubicin ratio after 48 hrs by MTT-based checkerboard microplate method; type: functional; outline: as §3
[14] = Synergistic cytotoxicity against mouse L5178 cells expressing human ABCB1 assessed as combination index at ED50 using 60:1 test compound to doxorubicin ratio after 48 hrs by MTT-based checkerboard microplate method; type: functional; outline: as §3
[15] = Synergistic cytotoxicity against mouse L5178 cells expressing human ABCB1 assessed as combination index at ED75 using 60:1 test compound to doxorubicin ratio after 48 hrs by MTT-based checkerboard microplate method; type: functional; outline: as §3
[16] = Synergistic cytotoxicity against mouse L5178 cells expressing human ABCB1 assessed as combination index at ED90 using 60:1 test compound to doxorubicin ratio after 48 hrs by MTT-based checkerboard microplate method; type: functional; outline: as §3
[17] = Synergistic cytotoxicity against mouse L5178 cells assessed as combination index at ED50 using 300:1 test compound to doxorubicin ratio after 48 hrs by MTT-based checkerboard microplate method; type: functional; outline: as §3
[18] = Synergistic cytotoxicity against mouse L5178 cells assessed as combination index at ED75 using 300:1 test compound to doxorubicin ratio after 48 hrs by MTT-based checkerboard microplate method; type: functional; outline: as §3
[19] = Synergistic cytotoxicity against mouse L5178 cells assessed as combination index at ED90 using 300:1 test compound to doxorubicin ratio after 48 hrs by MTT-based checkerboard microplate method; type: functional; outline: as §3
[20] = Synergistic cytotoxicity against mouse L5178 cells assessed as combination index at ED50 using 600:1 test compound to doxorubicin ratio after 48 hrs by MTT-based checkerboard microplate method; type: functional; outline: as §3
[21] = Synergistic cytotoxicity against mouse L5178 cells assessed as combination index at ED75 using 600:1 test compound to doxorubicin ratio after 48 hrs by MTT-based checkerboard microplate method; type: functional; outline: as §3
[22] = Synergistic cytotoxicity against mouse L5178 cells assessed as combination index at ED90 using 600:1 test compound to doxorubicin ratio after 48 hrs by MTT-based checkerboard microplate method; type: functional; outline: as §3
HeLa = assay: Antiproliferative activity against human HeLa cells after 72 hrs by MTT assay; type: functional, cell-based
Outline: (§4)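 Cells grown in MEM with 10% FCS, 1% non-essential amino acids and 1% penicillin-streptomycin. Seeded at 5000 cells/well, exposed to 0.1–30.0 µM compound for 72 h. MTT (5 mg/ml solution) was then added for 4 h, formazan dissolved in DMSO, and absorbance read at 545 nm. Cisplatin served as positive control. IC50 came from sigmoidal dose–response fits (log inhibitor vs normalized response, variable slope).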

SiHa = assay: Antiproliferative activity against human SiHa cells after 72 hrs by MTT assay; type: functional, cell-based; outline: as §4
MDA-MB-231 = assay: Antiproliferative activity against human MDA-MB-231 cells after 72 hrs by MTT assay; type: functional, cell-based; details: MDA-MB-231, 72 h; outline: as §4
MCF7 = assay: Antiproliferative activity against human MCF7 cells after 72 hrs by MTT assay; type: functional, cell-based; details: MCF7, 72 h; outline: as §4
[23] = Synergistic cytotoxicity against mouse L5178 cells expressing human ABCB1 assessed as combination index at ED50 using 7.5:1 test compound to doxorubicin ratio after 48 hrs by MTT-based checkerboard microplate method; type: functional; outline: as §3
[24] = Synergistic cytotoxicity against mouse L5178 cells expressing human ABCB1 assessed as combination index at ED75 using 7.5:1 test compound to doxorubicin ratio after 48 hrs by MTT-based checkerboard microplate method; type: functional; outline: as §3
[25] = Synergistic cytotoxicity against mouse L5178 cells expressing human ABCB1 assessed as combination index at ED90 using 7.5:1 test compound to doxorubicin ratio after 48 hrs by MTT-based checkerboard microplate method; type: functional; outline: as §3
[26] = Synergistic cytotoxicity against mouse L5178 cells assessed as combination index at ED50 using 37.5:1 test compound to doxorubicin ratio after 48 hrs by MTT-based checkerboard microplate method; type: functional; outline: as §3
[27] = Synergistic cytotoxicity against mouse L5178 cells assessed as combination index at ED75 using 37.5:1 test compound to doxorubicin ratio after 48 hrs by MTT-based checkerboard microplate method; type: functional; outline: as §3
[28] = Synergistic cytotoxicity against mouse L5178 cells assessed as combination index at ED90 using 37.5:1 test compound to doxorubicin ratio after 48 hrs by MTT-based checkerboard microplate method; type: functional; outline: as §3
[29] = Synergistic cytotoxicity against mouse L5178 cells assessed as combination index at ED50 using 75:1 test compound to doxorubicin ratio after 48 hrs by MTT-based checkerboard microplate method; type: functional; outline: as §3
[30] = Synergistic cytotoxicity against mouse L5178 cells assessed as combination index at ED75 using 75:1 test compound to doxorubicin ratio after 48 hrs by MTT-based checkerboard microplate method; type: functional; outline: as §3
[31] = Synergistic cytotoxicity against mouse L5178 cells assessed as combination index at ED90 using 75:1 test compound to doxorubicin ratio after 48 hrs by MTT-based checkerboard microplate method; type: functional; outline: as §3

T1 sequence (P08183 whole entry): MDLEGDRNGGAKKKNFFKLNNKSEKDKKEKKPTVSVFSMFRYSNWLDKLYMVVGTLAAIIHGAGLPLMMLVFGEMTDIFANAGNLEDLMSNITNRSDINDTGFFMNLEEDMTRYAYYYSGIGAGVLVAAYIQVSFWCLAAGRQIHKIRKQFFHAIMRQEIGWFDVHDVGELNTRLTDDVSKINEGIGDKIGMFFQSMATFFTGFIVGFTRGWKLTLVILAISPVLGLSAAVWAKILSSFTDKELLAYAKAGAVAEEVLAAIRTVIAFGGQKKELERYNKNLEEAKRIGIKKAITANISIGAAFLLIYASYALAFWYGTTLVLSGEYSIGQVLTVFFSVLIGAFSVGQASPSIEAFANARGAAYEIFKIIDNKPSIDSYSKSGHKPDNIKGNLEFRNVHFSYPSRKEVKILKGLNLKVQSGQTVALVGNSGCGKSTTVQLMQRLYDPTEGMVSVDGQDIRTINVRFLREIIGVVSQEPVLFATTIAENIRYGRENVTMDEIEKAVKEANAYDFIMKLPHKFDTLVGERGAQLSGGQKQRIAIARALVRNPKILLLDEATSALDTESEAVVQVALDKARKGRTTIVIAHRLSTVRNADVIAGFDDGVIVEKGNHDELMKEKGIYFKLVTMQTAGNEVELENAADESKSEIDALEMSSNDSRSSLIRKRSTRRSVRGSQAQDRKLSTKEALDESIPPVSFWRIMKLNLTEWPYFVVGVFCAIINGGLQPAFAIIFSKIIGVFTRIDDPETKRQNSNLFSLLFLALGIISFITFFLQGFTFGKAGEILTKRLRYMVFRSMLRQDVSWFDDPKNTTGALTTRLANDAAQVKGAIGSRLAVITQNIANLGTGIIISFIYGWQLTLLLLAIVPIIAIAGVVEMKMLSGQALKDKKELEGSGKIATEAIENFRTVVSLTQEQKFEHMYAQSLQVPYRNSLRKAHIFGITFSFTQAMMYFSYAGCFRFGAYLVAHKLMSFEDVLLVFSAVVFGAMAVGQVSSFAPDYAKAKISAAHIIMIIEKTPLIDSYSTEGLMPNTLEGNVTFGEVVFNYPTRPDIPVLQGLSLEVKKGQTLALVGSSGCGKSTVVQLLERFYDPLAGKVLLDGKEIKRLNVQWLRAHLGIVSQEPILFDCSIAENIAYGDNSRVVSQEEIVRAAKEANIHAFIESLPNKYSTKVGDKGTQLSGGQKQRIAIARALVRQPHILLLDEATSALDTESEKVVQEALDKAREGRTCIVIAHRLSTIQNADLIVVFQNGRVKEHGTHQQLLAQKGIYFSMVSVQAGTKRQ

inhibition at 10 min, 2 µM (ABCB1 (P-glycoprotein) [3]) [%]	inhibition at 10 min, 20 µM (ABCB1 (P-glycoprotein) [4]) [%]	SMILES	IC50 [1] [µM]	IC50 [2] [µM]	CI [5]	CI [6]	CI [7]	CI [8]	CI [9]	CI [10]	CI [11]	CI [12]	CI [13]	CI [14]	CI [15]	CI [16]	CI [17]	CI [18]	CI [19]	CI [20]	also measured
7.15	81.1	CC(C)(O)CC[C@H]1OC(C)(C)O[C@]1(C)[C@H]1CC=C2C3=C/C(=N/O)[C@@H]4C[C@H]5OC(C)(C)O[C@H]5C[C@]4(C)[C@H]3CC[C@@]21C	34.2	28.4	0.98	0.98	0.76	0.61	0.25	0.27	0.32	0.25	0.2	0.42	0.34	0.28	1.14	1.17	1.25	1.01	CI [21]: 0.94; CI [22]: 0.91
1.16	4.27	CC(C)(O)CC[C@H]1OC(C)(C)O[C@]1(C)[C@H]1CC=C2C3=CC(=O)N[C@@H]4C[C@H]5OC(C)(C)O[C@H]5C[C@]4(C)[C@H]3CC[C@@]21C	63.4	72.4	0.4	0.2	0.42	0.46	0.12	0.09	0.18	0.13	0.11	0.2	0.17	0.15	0.43	0.46	0.5	0.58	IC50 (HeLa): > 30 µM; IC50 (SiHa): > 30 µM; IC50 (MDA-MB-231): > 30 µM; IC50 (MCF7): > 30 µM; CI [23]: 0.24; CI [24]: 0.15; CI [25]: 0.1; CI [26]: 0.57; CI [27]: 0.51; CI [28]: 0.46; CI [29]: 0.62; CI [30]: 0.52; CI [31]: 0.43; CI [21]: 0.63; CI [22]: 0.67
–	–	COc1cccc2c1C(=O)c1c(O)c3c(c(O)c1C2=O)C[C@@](O)(C(=O)CO)C[C@@H]3O[C@H]1C[C@H](N)[C@H](O)[C@H](C)O1 [DOXORUBICIN]	0.08	4.49	–	–	–	–	–	–	–	–	–	–	–	–	–	–	–	–	–
